In ChEMBL document CHEMBL3860041, “Synthesis, biological evaluation and molecular modeling study of some new methoxylated 2-benzylthio-quinazoline-4(3H)-ones as nonclassical antifolates” (Bioorg Med Chem Lett, 2016):

What was measured:
[1] = Growth inhibition of human SK-MEL-5 cells at 10 uM after 48 hrs by SRB assay relative to control; format: functional; details: SK-MEL-5, 48 h, read-out: GI
Procedure, shortened: (§1)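 Primary screen across the full NCI 60 human tumour cell line panel, which covers nine tumour subpanels. A single dose of 10 μM was applied to each line, and growth was recorded for each cell line.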

[2] = Growth inhibition of human HCT116 cells at 10 uM after 48 hrs by SRB assay relative to control; format: functional; details: HCT-116, 48 h, read-out: GI
Procedure, shortened: (§2)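 NCI 60-cell-line panel, nine tumor subpanels; compounds tested at a single dose of 10 μM in the primary screen.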

[3] = Growth inhibition of human OVCAR4 cells at 10 uM after 48 hrs by SRB assay relative to control; format: functional; details: OVCAR-4, 48 h, read-out: GI; procedure, shortened: as §2
[4] = Growth inhibition of human OVCAR8 cells at 10 uM after 48 hrs by SRB assay relative to control; format: functional; details: OVCAR-8, 48 h, read-out: GI; procedure, shortened: as §2
[5] = Growth inhibition of human SF268 cells at 10 uM after 48 hrs by SRB assay relative to control; format: functional; details: SF-268, 48 h, read-out: GI; procedure, shortened: as §2
[6] = Growth inhibition of human OVCAR3 cells at 10 uM after 48 hrs by SRB assay relative to control; format: functional; details: OVCAR-3, 48 h, read-out: GI; procedure, shortened: as §2
[7] = Growth inhibition of human NCI-H522 cells at 10 uM after 48 hrs by SRB assay relative to control; format: functional; details: NCI-H522, 48 h, read-out: GI; procedure, shortened: as §2
[8] = Growth inhibition of human BT549 cells at 10 uM after 48 hrs by SRB assay relative to control; format: functional; details: BT-549, 48 h, read-out: GI; procedure, shortened: as §2
[9] = Growth inhibition of human IGROV1 cells at 10 uM after 48 hrs by SRB assay relative to control; format: functional; details: IGROV-1, 48 h, read-out: GI; procedure, shortened: as §2
[10] = Growth inhibition of human HCT15 cells at 10 uM after 48 hrs by SRB assay relative to control; format: functional; details: HCT-15, 48 h, read-out: GI; procedure, shortened: as §2
[11] = Growth inhibition of human SNB75 cells at 10 uM after 48 hrs by SRB assay relative to control; format: functional; details: SNB-75, 48 h, read-out: GI; procedure, shortened: as §1
[12] = Growth inhibition of human NCI-H23 cells at 10 uM after 48 hrs by SRB assay relative to control; format: functional; details: NCI-H23, 48 h, read-out: GI; procedure, shortened: as §2
[13] = Growth inhibition of human K562 cells at 10 uM after 48 hrs by SRB assay relative to control; format: functional; details: K562, 48 h, read-out: GI; procedure, shortened: as §2
[14] = Growth inhibition of human SK-MEL-28 cells at 10 uM after 48 hrs by SRB assay relative to control; format: functional; details: SK-MEL-28, 48 h, read-out: GI; procedure, shortened: as §1
[15] = Growth inhibition of human SK-MEL-2 cells at 10 uM after 48 hrs by SRB assay relative to control; format: functional; details: SK-MEL-2, 48 h, read-out: GI; procedure, shortened: as §1
[16] = Growth inhibition of human NCI/ADR-RES cells at 10 uM after 48 hrs by SRB assay relative to control; format: functional; details: read-out: GI; procedure, shortened: as §2
[17] = Growth inhibition of human SKOV3 cells at 10 uM after 48 hrs by SRB assay relative to control; format: functional; details: SK-OV-3, 48 h, read-out: GI; procedure, shortened: as §1
[18] = Growth inhibition of human KM12 cells at 10 uM after 48 hrs by SRB assay relative to control; format: functional; details: KM12, 48 h, read-out: GI; procedure, shortened: as §2
[19] = Growth inhibition of human A498 cells at 10 uM after 48 hrs by SRB assay relative to control; format: functional; details: A498, 48 h, read-out: GI; procedure, shortened: as §2
[20] = Growth inhibition of human Hs 578T cells at 10 uM after 48 hrs by SRB assay relative to control; format: functional; details: read-out: GI; procedure, shortened: as §2
[21] = Growth inhibition of human MDA-MB-231 cells at 10 uM after 48 hrs by SRB assay relative to control; format: functional; details: MDA-MB-231, 48 h, read-out: GI; procedure, shortened: as §2
[22] = Growth inhibition of human HT-29 cells at 10 uM after 48 hrs by SRB assay relative to control; format: functional; details: HT-29, 48 h, read-out: GI; procedure, shortened: as §2
[23] = Growth inhibition of human OVCAR5 cells at 10 uM after 48 hrs by SRB assay relative to control; format: functional; details: OVCAR-5, 48 h, read-out: GI; procedure, shortened: as §2
[24] = Growth inhibition of human SF539 cells at 10 uM after 48 hrs by SRB assay relative to control; format: functional; details: SF-539, 48 h, read-out: GI; procedure, shortened: as §2
[25] = Growth inhibition of human COLO205 cells at 10 uM after 48 hrs by SRB assay relative to control; format: functional; details: COLO 205, 48 h, read-out: GI; procedure, shortened: as §2
[26] = biological target: T1, Dihydrofolate reductase (Bos taurus, UniProt P00376); assay: Inhibition of bovine liver DHFR preincubated for 2 mins followed by addition of FH2 as substrate and NADPH
T1 sequence (P00376 whole entry): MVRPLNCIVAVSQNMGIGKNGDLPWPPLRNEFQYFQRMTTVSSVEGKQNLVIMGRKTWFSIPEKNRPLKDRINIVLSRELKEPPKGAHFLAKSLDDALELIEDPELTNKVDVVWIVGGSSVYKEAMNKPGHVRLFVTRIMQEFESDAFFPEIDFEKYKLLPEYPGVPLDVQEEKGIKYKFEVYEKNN

[27] = Growth inhibition of human SN12C cells at 10 uM after 48 hrs by SRB assay relative to control; format: functional; details: read-out: GI; procedure, shortened: as §1
[28] = Growth inhibition of human SW620 cells at 10 uM after 48 hrs by SRB assay relative to control; format: functional; details: SW-620, 48 h, read-out: GI; procedure, shortened: as §1

SMILES: COc1ccc(-n2c(SCc3cc(OC)c(OC)c(OC)c3)nc3ccc(Cl)cc3c2=O)cc1
- inhibition of growth at 10 µM [1]: 15.1%
- inhibition of growth at 10 µM [2]: 33.3%
- inhibition of growth at 10 µM [3]: 28.3%
- inhibition of growth at 10 µM [4]: 13.7%
- inhibition of growth at 10 µM [5]: 15.2%
- inhibition of growth at 10 µM [6]: < 10%
- inhibition of growth at 10 µM [7]: 16.7%
- inhibition of growth at 10 µM [8]: < 10%
- inhibition of growth at 10 µM [9]: 16.3%
- inhibition of growth at 10 µM [10]: 19.3%
- inhibition of growth at 10 µM [11]: < 10%
- inhibition of growth at 10 µM [12]: 20.2%
- inhibition of growth at 10 µM [13]: 28.6%
- inhibition of growth at 10 µM [14]: < 10%
- inhibition of growth at 10 µM [15]: < 10%
- inhibition of growth at 10 µM [16]: 10.7%
- inhibition of growth at 10 µM [17]: < 10%
- inhibition of growth at 10 µM [18]: 18.7%
- inhibition of growth at 10 µM [19]: 49.1%
- inhibition of growth at 10 µM [20]: 13.9%
- inhibition of growth at 10 µM [21]: 36.8%
- inhibition of growth at 10 µM [22]: 17%
- inhibition of growth at 10 µM [23]: 10.5%
- inhibition of growth at 10 µM [24]: 12.7%
- inhibition of growth at 10 µM [25]: < 10%
- IC50 [26]: 3000 nM
- inhibition of growth at 10 µM [27]: 18.3%
- inhibition of growth at 10 µM [28]: < 10%

SMILES: COc1cc2nc(SCc3cc(OC)c(OC)c(OC)c3)n(-c3ccccc3OC)c(=O)c2cc1OC
- inhibition of growth at 10 µM [1]: < 10%
- inhibition of growth at 10 µM [2]: 12%
- inhibition of growth at 10 µM [3]: 16.9%
- inhibition of growth at 10 µM [4]: 15.4%
- inhibition of growth at 10 µM [5]: 30.1%
- inhibition of growth at 10 µM [6]: 51.8%
- inhibition of growth at 10 µM [7]: < 10%
- inhibition of growth at 10 µM [8]: 12.5%
- inhibition of growth at 10 µM [9]: 16.9%
- inhibition of growth at 10 µM [10]: 24.6%
- inhibition of growth at 10 µM [11]: 37.2%
- inhibition of growth at 10 µM [12]: 20.1%
- inhibition of growth at 10 µM [13]: 72.7%
- inhibition of growth at 10 µM [14]: 21.1%
- inhibition of growth at 10 µM [15]: < 10%
- inhibition of growth at 10 µM [16]: 37.1%
- inhibition of growth at 10 µM [17]: < 10%
- inhibition of growth at 10 µM [18]: 45.9%
- inhibition of growth at 10 µM [19]: 74.6%
- inhibition of growth at 10 µM [20]: 39.2%
- inhibition of growth at 10 µM [21]: 22.6%
- inhibition of growth at 10 µM [22]: 33.4%
- inhibition of growth at 10 µM [23]: 11%
- inhibition of growth at 10 µM [24]: 10.1%
- inhibition of growth at 10 µM [25]: < 10%
- IC50 [26]: 800 nM
- inhibition of growth at 10 µM [27]: < 10%
- inhibition of growth at 10 µM [28]: 23.6%

SMILES: COc1ccc(CSc2nc3cc(OC)c(OC)cc3c(=O)n2-c2ccc(OC)cc2OC)cc1
- inhibition of growth at 10 µM [1]: 19.5%
- inhibition of growth at 10 µM [2]: 37.2%
- inhibition of growth at 10 µM [3]: 16.8%
- inhibition of growth at 10 µM [4]: 10.8%
- inhibition of growth at 10 µM [5]: 13.7%
- inhibition of growth at 10 µM [6]: < 10%
- inhibition of growth at 10 µM [7]: 31.4%
- inhibition of growth at 10 µM [8]: < 10%
- inhibition of growth at 10 µM [9]: 14%
- inhibition of growth at 10 µM [10]: 19.4%
- inhibition of growth at 10 µM [11]: < 10%
- inhibition of growth at 10 µM [12]: 21.7%
- inhibition of growth at 10 µM [13]: 12.9%
- inhibition of growth at 10 µM [14]: < 10%
- inhibition of growth at 10 µM [15]: < 10%
- inhibition of growth at 10 µM [16]: 20.5%
- inhibition of growth at 10 µM [17]: < 10%
- inhibition of growth at 10 µM [18]: 21.9%
- inhibition of growth at 10 µM [19]: 41.4%
- inhibition of growth at 10 µM [20]: 13.3%
- inhibition of growth at 10 µM [21]: 24.6%
- inhibition of growth at 10 µM [22]: 12%
- inhibition of growth at 10 µM [23]: < 10%
- inhibition of growth at 10 µM [24]: < 10%
- inhibition of growth at 10 µM [25]: < 10%
- IC50 [26]: 300 nM
- inhibition of growth at 10 µM [27]: < 10%
- inhibition of growth at 10 µM [28]: < 10%

SMILES: COc1cc(CSc2nc3ccc(Cl)cc3c(=O)n2-c2ccccc2)cc(OC)c1OC
- inhibition of growth at 10 µM [1]: 18.8%
- inhibition of growth at 10 µM [2]: 38.2%
- inhibition of growth at 10 µM [3]: 18.3%
- inhibition of growth at 10 µM [4]: 15.7%
- inhibition of growth at 10 µM [5]: 22.3%
- inhibition of growth at 10 µM [6]: 22.2%
- inhibition of growth at 10 µM [7]: 61.6%
- inhibition of growth at 10 µM [8]: < 10%
- inhibition of growth at 10 µM [9]: 27.5%
- inhibition of growth at 10 µM [10]: 47.5%
- inhibition of growth at 10 µM [11]: 24.3%
- inhibition of growth at 10 µM [12]: 21%
- inhibition of growth at 10 µM [13]: 61.8%
- inhibition of growth at 10 µM [14]: < 10%
- inhibition of growth at 10 µM [15]: 22.5%
- inhibition of growth at 10 µM [16]: 24.5%
- inhibition of growth at 10 µM [17]: < 10%
- inhibition of growth at 10 µM [18]: 50.2%
- inhibition of growth at 10 µM [19]: 18.3%
- inhibition of growth at 10 µM [20]: < 10%
- inhibition of growth at 10 µM [21]: 37%
- inhibition of growth at 10 µM [22]: 33%
- inhibition of growth at 10 µM [23]: 15.4%
- inhibition of growth at 10 µM [24]: 21.1%
- inhibition of growth at 10 µM [25]: 15.5%
- IC50 [26]: 800 nM
- inhibition of growth at 10 µM [27]: 24%
- inhibition of growth at 10 µM [28]: 20.3%
